What is called MIC is the lowest concentration found to suppress growth. Read a high MIC as a need for much substance.

Converted amounts (≈) assume the structure as drawn. The source made the active and inactive calls. The rule behind the calls is not given here.

Assay [1] relates to Staphylococcus aureus. The assay can be described thus: Antibacterial activity against methicillin-resistant Staphylococcus aureus at 37 degC after 24 hrs by agar well diffusion assay. Format: functional. In short, it runs like this: (§1)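 Bacteria kept on Nutrient Agar slants at 4 °C and subcultured before use. Suspensions of 10^8 CFU/mL were swabbed onto Nutrient Agar and the plates dried 40 min at 35 °C. Compounds were dissolved in DMSO starting at 2.5 mg/ml, serially diluted two-fold, and loaded into 6 mm wells. Plates were pre-incubated 2 h at 25 °C, then 24 h at 37 °C. Inhibition zones were read and the MIC taken as the lowest inhibiting concentration. Duplicates were run.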
(In general: A growth-free zone around the sample is the usual read-out of agar diffusion tests.)

Assay [2] has as its system Staphylococcus aureus. The assay can be described thus: Antibacterial activity against Staphylococcus aureus at 30 ug/disc at 37 degC after 24 hrs by agar well diffusion assay. The assay is classed as functional. The settings on record: read-out: DIZ. In a few lines:
(§2)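 Positive-control antibiotic disc on Nutrient Agar swabbed with 10^8 CFU/mL bacteria. Plates pre-incubated 2 h at 25 °C, then 24 h at 37 °C. Inhibition zone diameter measured in mm. Duplicate.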

Assay [3] deals with Escherichia coli. The assay can be described thus: Antibacterial activity against Escherichia coli at 30 ug/disc at 37 degC after 24 hrs by agar well diffusion assay. Format: functional. The following applies: read-out: DIZ. In a few lines:
as §2

Assay [4] concerns Candida tropicalis. The assay can be described thus: Antifungal activity against Candida tropicalis at 100 U/disc at 25 degC after 48 hrs by agar well diffusion assay. The assay is classed as functional, organism-based. In a few lines:
(§3)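 Yeasts kept on Sabouraud Dextrose Agar slants at 4 °C and subcultured before use. Suspensions of 10^7 CFU/mL were swabbed onto Sabouraud Dextrose Agar and the plates dried 40 min at 35 °C. The nystatin positive-control disc carried 100 U. Plates were pre-incubated 2 h at 25 °C, then incubated 48 h at 25 °C. The growth-inhibition zone diameter was measured in mm, in duplicate.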

Assay [5] concerns Candida parapsilosis. The assay can be described thus: Antifungal activity against Candida parapsilosis at 100 U/disc at 25 degC after 48 hrs by agar well diffusion assay. The assay is classed as functional, organism-based. In short, it runs like this: as §3
Assay [6] relates to Nakaseomyces glabratus. The assay can be described thus: Antifungal activity against Candida glabrata at 100 U/disc at 25 degC after 48 hrs by agar well diffusion assay. The assay is classed as functional, organism-based. In short, it runs like this:
as §3

The test system of assay [7] is Pseudomonas aeruginosa. The assay can be described thus: Antibacterial activity against Pseudomonas aeruginosa at 37 degC after 24 hrs by agar well diffusion assay. The assay is classed as functional, organism-based. In short, it runs like this: (§4)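 Compounds dissolved in DMSO at 2.5 mg/ml initial concentration, then serially diluted two-fold in DMSO. Nutrient Agar plates were swabbed with 10^8 CFU/mL bacteria and dried about 40 min at 35 °C. Solution was placed in 6 mm wells, then 2 h pre-incubation at 25 °C and 24 h at 37 °C. MIC is the lowest concentration giving a growth-inhibition zone around the well. Duplicate.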

Assay [8] has as its system Escherichia coli. The assay can be described thus: Antibacterial activity against Escherichia coli at 37 degC after 24 hrs by agar well diffusion assay. The assay is classed as functional, organism-based. In short, it runs like this:
as §4

Assay [9] relates to Enterococcus. The assay can be described thus: Antibacterial activity against vancomycin-resistant Enterococcus species at 37 degC after 24 hrs by agar well diffusion assay. Format: functional, organism-based. In a few lines: as §1
Assay [10] has as its system Staphylococcus aureus. The assay can be described thus: Antibacterial activity against Staphylococcus aureus at 37 degC after 24 hrs by agar well diffusion assay. Format: functional. In short, it runs like this: as §4
The test system of assay [11] is Nakaseomyces glabratus. The assay can be described thus: Antifungal activity against Candida glabrata at 25 degC after 48 hrs by agar well diffusion assay. Format: functional. In short, it runs like this:
(§5)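 Yeast suspensions of 10^7 CFU/mL were swabbed onto Sabouraud Dextrose Agar and dried about 40 min at 35 °C. Compounds were dissolved in DMSO (2.5 mg/ml initial) and diluted two-fold in DMSO, then loaded into 6 mm wells. Plates: 2 h pre-incubation at 25 °C, then 48 h at 25 °C. MIC read as the lowest concentration inhibiting growth around the well, in duplicate. The C. albicans clinical isolate came from a hospitalized patient at Eskisehir Osmangazi University hospital; the standard strain came from a culture collection.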

Assay [12] relates to Candida albicans. The assay can be described thus: Antifungal activity against Candida albicans ESOGU at 25 degC after 48 hrs by agar well diffusion assay. Format: functional. In a few lines: as §5
Assay [13] concerns Candida albicans. The assay can be described thus: Antifungal activity against Candida albicans at 25 degC after 48 hrs by agar well diffusion assay. Format: functional. In short, it runs like this: as §5
Assay [14] concerns Candida tropicalis. The assay can be described thus: Antifungal activity against Candida tropicalis at 25 degC after 48 hrs by agar well diffusion assay. The assay is classed as functional. In short, it runs like this: as §5
Assay [15] concerns Candida parapsilosis. The assay can be described thus: Antifungal activity against Candida parapsilosis at 25 degC after 48 hrs by agar well diffusion assay. Format: functional. In short, it runs like this: as §5

Consider `CO/N=C(\C(=O)N[C@@H]1C(=O)N2C(C(=O)O)=C(COC(C)=O)CS[C@H]12)c1csc(N)n1` [CEFOTAXIME], for which, in assay [1], the outcome was inactive. Besides, the zone of inhibition at 30 µg/disc in assay [2] came to 35 mm; in assay [3] it was 45 mm.

As to NYSTATIN, the inhibition zone (IZ) in assay [4] amounted to 19 mm; in assay [5], 19 mm; in assay [6] it was 24 mm.

Turning to `O=C(Nc1cccc([N+](=O)[O-])c1)c1nn(-c2cccc([N+](=O)[O-])c2)c(-c2ccccc2)c1C(=O)Nc1cccc([N+](=O)[O-])c1`, the result in [7], in assay [8], in [9], in assay [10], in assay [1] and in assay [11] was inactive. The result in assay [14] was inactive. The MIC in assay [12] was 25 µg/mL (≈ 42.1 µM); in [13], 25 µg/mL (≈ 42.1 µM); in assay [15] (Lodderomyces parapsilosis), 50 µg/mL (≈ 84.2 µM).

As for `CCOC(=O)c1c(C(=O)Nc2ccc(F)cc2)nn(-c2cccc([N+](=O)[O-])c2)c1-c1ccccc1`, the result in assay [7], in [8], in assay [9], in assay [10], in [1] and in [11] was inactive. The outcome in assay [14] and in [15] was inactive. In addition, the MIC in assay [12] and in assay [13] was 50 µg/mL (≈ 105 µM) in each case.

For the compound `CCOC(=O)c1c(C(=O)Nc2cccc(F)c2)nn(-c2cccc([N+](=O)[O-])c2)c1-c1ccccc1`, the result in [7], in assay [8], in [9], in [10], in assay [1] and in assay [11] was inactive. The result in [14] and in assay [15] was inactive. The MIC in [12] worked out at 50 µg/mL (≈ 105 µM); in [13] it was 25 µg/mL (≈ 52.7 µM).

In the case of `O=C(Nc1cccc(C(F)(F)F)c1)c1nn(-c2cccc([N+](=O)[O-])c2)c(-c2ccccc2)c1C(=O)Nc1cccc(C(F)(F)F)c1`, the result in [7], in assay [8], in assay [9], in assay [10], in assay [1] and in assay [11] was inactive. Moreover, the outcome in [12], in assay [14] and in [15] was inactive. The lowest concentration to inhibit growth in assay [13] (MIC) was 50 µg/mL (≈ 78.2 µM).

On to `O=C(Nc1ccccc1C(F)(F)F)c1nn(-c2cccc([N+](=O)[O-])c2)c(-c2ccccc2)c1C(=O)Nc1ccccc1C(F)(F)F`, for which the outcome in assay [7], in assay [8], in assay [9], in [10], in assay [1] and in assay [11] was inactive. Besides, the result in [14] and in [15] was inactive. Besides, the MIC in assay [12] worked out at 50 µg/mL (≈ 78.2 µM); in [13], 25 µg/mL (≈ 39.1 µM).

Regarding `O=C(Nc1ccccc1F)c1nn(-c2cccc([N+](=O)[O-])c2)c(-c2ccccc2)c1C(=O)Nc1ccccc1F`, the outcome in assay [7], in assay [8], in assay [9], in [10], in [1] and in assay [11] was inactive. Moreover, the outcome in assay [12], in [14] and in assay [15] was inactive. Besides, in assay [13], the lowest concentration to inhibit growth (MIC) was 25 µg/mL (≈ 46.3 µM).
